High-throughput results from PubChem BioAssay.
Fibroblast inh: blocks proliferation of human lung fibroblasts | LL 47 human lung fibroblast viability, ATP luminescence; hits give low values | viability, % at 10 µM | 1.1% of 85,000 active | AID 719;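 active means viability at or below 50% in the single dose screen; inactive means viability above 50%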;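 further: compound exposure lasted 72 h before the ATP readout; 100% = median luminescence of untreated cell-only wells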
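Times – overnight cell rest, 72 h compound treatment at 37 °C · Test system – human lung fibroblast line LL 47, low passage · Amount – 1,150 cells in each well · Controls – cell-only wells, no compound · Doses – 0.1% DMSO in all compound wells · Measured by – CellTiter-Glo luminescence · Buffer or medium – IMEM plus 15% FBS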
H69AR inhibit: growth inhibitors of human H69AR lung tumor cells. H69AR lung tumor viability, ATP luminescence, 72 h; hits give low values. viability, % at 10 µM. 6% of 85,000 active;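 active means viability at or below 40%; inactive means viability above 40%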;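 further: multidrug resistant small cell line overexpressing MRP-1 efflux transporter; 100% = mean luminescence of untreated control wells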
PTEN del growth: PTEN-deleted cell growth suppression; HCT116 PTEN-null viability, CellTiter-Glo, 60 h; hits give low values; viability, % at 10 µM; 1.2% of 140,000 active;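 active means viability at or below a set limit, 4 SD under the median of all tested compounds, cut at about 3.7% in these data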;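 further: PTEN knockout HCT116 line with beta catenin targeted HCT116 as companion control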
HUVEC inhibit: blocks proliferation of human endothelial cells | AID 648 | viability, % at 10 µM (by protocol) | 1.1% of 86,000 active | HUVEC proliferation, CellTiter-Glo luminescence, 72 h; hits give low values;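 active means viability at or below 30%; inactive means viability above 30%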;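 further: 100% = median luminescence of DMSO-only cell control wells on each plate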
bCat KO growth: beta-catenin-lacking colon tumor cell growth suppression; HCT116 beta-catenin knockout viability, CellTiter-Glo, 60 h; hits give low values; viability, % at 10 µM; 1.5% of 140,000 active; AID 818;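 active means viability at or under a set limit, the compound median less 4 SD, cut at about 6% in these data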;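 further: 0% = Hyamine 1622 control at 20 µM and 100% = untreated cell control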
An asterisk follows results filed as active; . = no result given. The full list was thinned out, with hits kept by preference.

SMILES	Fibroblast inh	H69AR inhibit	PTEN del growth	HUVEC inhibit	bCat KO growth
COc1cccc(C(=O)Nc2nc3ccccc3[nH]2)c1	60	32*	81	68	75
Cc1cc2oc(=O)cc(CN3CCOCC3)c2cc1C	97	79	88	96	86
CCOC(=O)/C=C/S(=O)(=O)c1ccc(NC(C)=O)cc1	14*	-0.2*	76	68	81
COc1ccc(C(=O)Cn2c(C(=O)/C=C/c3ccccc3)nc3ccccc32)cc1	.	.	3.7*	.	2.4*
C=CCn1c(=O)c2ccccc2n2c(Sc3nnnn3-c3ccccc3)nnc12	.	51	80	91	79
CCN(CC(O)Cn1c2ccccc2c2ccccc21)S(=O)(=O)c1ccc(F)cc1 (centres undefined)	95	18*	79	81	75
CCn1cc(/C=N\NC(=O)Cc2ccc([N+](=O)[O-])cc2)c(C)n1	.	.	105	.	103
COc1cc(-c2nn3c(-c4ccccc4)nnc3s2)cc(OC)c1OC	102	40	8	80	4.9*
COc1ccccc1-n1cnc(N)c1C(=O)c1ccccc1	73	24*	27	68	32
Cc1cc(NCCOCCO)n2ncc(-c3ccc(Cl)cc3)c2n1	41*	22*	19	41	28
COc1ccc(-c2coc3cc4oc(=O)c5ccccc5c4cc23)cc1F	.	.	6	.	4.5*
Cc1ccc(CO/N=C\Cc2snc(Sc3ncc(C(F)(F)F)cc3Cl)c2C#N)cc1	116	66	85	106	94
CN1CCN(C(=O)c2cc3c(n(-c4ccccc4)c2=O)CC(C)(C)CC3=O)CC1	101	100	102	103	95
C=C(C)CNC(=S)N/N=C1\CCCCc2ccccc21	.	.	87	.	89
Cc1c(C(=O)N2CCCCC2)nnn1-c1nonc1N	103	104	96	93	122
CC1CCc2ccc(F)cc2N1S(=O)(=O)c1cccs1 (centres undefined)	89	27*	46	83	44
Cc1ccc(NC(=O)CN(C)C(=O)COc2c(Cl)cc(Cl)c3ccc(C)nc23)cc1	.	.	83	.	74
N#Cc1c(-c2ccc(Br)cc2)cc(-c2cccnc2)nc1N	.	.	91	.	104
COc1ccc(C(CCNCc2ccccc2)c2ccc(F)cc2)cc1 (centres undefined)	.	.	2.4*	.	2.0*
COc1cc(/C=N/Nc2snc(SC)c2C#N)cc(OC)c1OC	71	24*	15	60	14
NS(=O)(=O)c1ccc(NC(=O)C(Sc2ccccc2)c2ccccc2)cc1 (centres undefined)	.	.	81	.	95
O=[N+]([O-])c1c(NCCCO)cc(Sc2ccc(Cl)cc2)c2nonc12	.	.	1.2*	.	1.5*
NCCCN1CCOCC1	105	96	90	102	88
CC1=C(C(=O)Nc2cc(C)ccc2C)C(c2cccs2)NC(=S)N1 (centres undefined)	.	.	90	.	99
CCOC(=O)c1c(C)oc2ccc(OC(=O)c3cccs3)cc12	.	.	94	.	96
SMILES	Fibroblast inh	H69AR inhibit	PTEN del growth	HUVEC inhibit	bCat KO growth
CCCn1c(NC(=O)c2ccc(C)cc2)nc2ccccc21	67	52	37	87	26
Cc1ccc(N=C2NC(=O)CS2)cc1	104	97	101	89	90
O=C(Oc1ccc2c3c(c(=O)oc2c1)CCC3)c1ccccc1[N+](=O)[O-]	.	.	87	.	105
COc1ccc(/C=N/NC(=O)c2nc(Cl)c(Cl)c(N)c2Cl)cc1COc1ccc(F)cc1F	.	.	5	.	2.0*
Cc1cc(=O)oc2cc(OCC(=O)N3CC(C)OC(C)C3)ccc12 (centres undefined)	104	93	102	94	92
O=C(CSC1=NS(=O)(=O)c2ccccc21)Nc1ccccc1	53	19*	104	48	89
COc1cccc(NC(=O)N(C2CCCCC2)C(C)c2cccs2)c1 (centres undefined)	91	84	76	101	88
COc1cnc(SCc2c(Cl)cccc2Cl)nc1Cl	.	.	75	.	88
COc1cc(OC)cc(-c2ncc3ccccn23)c1	98	38*	84	81	76
Cc1ccccc1OCCCn1c(=O)sc2ccccc21	98	77	75	89	78
CC(=O)Nc1ccc(C(=O)N2CCCC2)cc1	94	66	107	91	93
CSC(=NC#N)N1CCN(c2cccc(Cl)c2)CC1	.	.	81	.	78
NC(N)=N/N=C/c1ccc(OCc2ccccc2)cc1	.	.	1.8*	.	1.7*
O=c1[nH]c(Nc2nc3ccccc3o2)nc2c1CCCC2	5.6*	17*	2.8*	55	3.3*
Nc1nc(C23CC4CCC(CC(C4)C2)C3)cs1	.	.	82	.	86
COc1ccc(S(=O)(=O)Nc2cc(Sc3ncn[nH]3)c(O)c3ccccc23)cc1	.	.	2.5*	.	1.7*
c1ccc(Cn2ncc3c(NCc4ccco4)ncnc32)cc1	81	53	79	70	79
CNc1sc(C(=O)c2ccc(F)cc2)c(N)c1-c1nc2ccccc2s1	57	5.7*	77	25*	76
O=C(OCC#CCSc1nnc(-c2cccc3ccccc23)o1)c1cccs1	98	35*	86	82	92
COCCCNCCCOc1ccc(Cl)cc1C(C)(C)C	.	.	3.1*	.	4.0*
CCSC1=C(C#N)C(c2ccc(C)s2)CC(=O)N1 (centres undefined)	104	80	.	91	.
COc1ccc(Nc2nc(-c3sc(NC(C)=O)nc3C)cs2)cc1	73	13*	95	36	95
O=c1cc(CN2CCN(C/C=C/c3ccccc3)CC2)c2cc(O)c(-c3ccccc3)cc2o1	.	.	57	.	59
Cc1cc(C)c2cc3c(N)c(C(=O)N4CCc5ccccc5C4)sc3nc2c1	.	.	97	.	93
O=C1CSC(=S)N1Cc1cccnc1	36*	1.2*	3.2*	51	3.9*
Cc1ccc(C)c(NC(=O)C(Sc2ncnc3ccccc23)c2ccccc2)c1 (centres undefined)	.	.	1.2*	.	67
COc1ccc(Cn2c(C)c(C)c(C#N)c2NC(=O)Nc2cccc(Cl)c2)cc1	93	36*	79	61	79
